Reference: ChEMBL document CHEMBL4028913, “Discovery of Novel Potent VEGFR-2 Inhibitors Exerting Significant Antiproliferative Activity against Cancer Cell Lines” (J Med Chem, 2018)
Active and inactive are the calls of the source. The calls are words filed in the database; no cut-off is given here.

Tests used:
RXF 393 = assay: Cytotoxicity against human RXF393 cells after 48 hrs by SRB assay; assay type: functional; settings: RXF 393, 48 h
In short: (§1)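 NCI-60 panel; cells grown in RPMI 1640 with 5% FBS and 2 mM L-glutamine, plated at 5000–40 000 cells/well by doubling time, preincubated 24 h (37 °C, 5% CO2). Drug added at five concentrations, 1-log steps from 10−4 to 10−8 M, for 48 h. Fixed with TCA, stained with 0.4% SRB, absorbance read at 515 nm. Percent growth computed against time-zero and untreated controls; GI50, TGI and LC50 derived.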

Homo sapiens [1] = species: Homo sapiens; assay: Inhibition of human DDR at 0.5 uM relative to control
Leukemia cell = assay: Potency index, ratio of sunitinib GI50 to test compound GI50 for human leukemia cells; assay type: functional
In short: (§2)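 GI50 is the concentration giving 50% reduction in net protein increase relative to control. Potency index is the reference-drug GI50 divided by the test-compound GI50.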

SF-295 = assay: Cytotoxicity against human SF295 cells after 48 hrs by SRB assay; assay type: functional; settings: SF-295, 48 h; in short: as §1
Homo sapiens [2] = species: Homo sapiens; assay: Inhibition of human PDGFR at 0.5 uM relative to control
786-0 = assay: Cytotoxicity against human 786-0 cells after 48 hrs by SRB assay; assay type: functional; settings: 786-0, 48 h; in short: as §1
[3] = molecular target: STE20-like serine/threonine-protein kinase (Homo sapiens) (UniProt Q9H2G2); assay: Inhibition of human SLK at 0.5 uM relative to control
HUVEC = assay: Growth inhibition of HUVEC after 72 hrs by CellTiter-Glo assay; assay type: functional, cell-based; settings: Homo sapiens
In short: (§3)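 Cells in exponential phase seeded at 2000–4000 cells/well, then exposed 72 h at 37 °C, 5% CO2 with 0.1% final DMSO. Single-point screen at 10 μM final. […] Read-out was CellTiter-Glo luminescence.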

NCI/ADR-RES = assay: Potency index, ratio of sunitinib GI50 to test compound GI50 for human NCI-ADR-RES cells; assay type: functional; in short: as §2
[4] = molecular target: Fibroblast growth factor receptor 3 (Homo sapiens) (UniProt P22607); assay: Inhibition of human FGFR3 at 0.5 uM relative to control
OVCAR-8 = assay: Cytotoxicity against human OVCAR8 cells after 48 hrs by SRB assay; assay type: functional; settings: OVCAR-8, 48 h; in short: as §1
K562 = assay: Cytotoxicity against human K562 cells after 48 hrs by SRB assay; assay type: functional; settings: K562, 48 h; in short: as §1
[5] = Potency index, ratio of sunitinib TGI to test compound TGI for human renal cancer cells; assay type: functional, Renal cancer cell
M14 = assay: Cytotoxicity against human M14 cells after 48 hrs by SRB assay; assay type: functional; settings: M14, 48 h; in short: as §1
[6] = Potency index, ratio of sorafenib GI50 to test compound GI50 for human prostate cancer cells; assay type: functional, Prostate cancer cell; in short: as §2
[7] = molecular target: Ephrin type-A receptor 3 (Homo sapiens) (UniProt P29320); assay: Inhibition of human EPHA3 at 0.5 uM relative to control
COLO 205 = assay: Cytotoxicity against human COLO205 cells after 48 hrs by SRB assay; assay type: functional; settings: COLO 205, 48 h; in short: as §1
[8] = Potency index, ratio of sorafenib GI50 to test compound GI50 for human colon cancer cells; assay type: functional, Colon cancer cell; in short: as §2
MDA-MB-435 = assay: Growth inhibition of human MDA-MB-435 cells at 10 uM after 72 hrs by CellTiter-Glo assay relative to control; assay type: functional; settings: MDA-MB-435, 72 h, read-out: GI; in short: as §3
[9] = molecular target: Vascular endothelial growth factor receptor 1 (Homo sapiens) (UniProt P17948); assay: Inhibition of human Flt1 at 0.5 uM relative to control
[10] = Potency index, ratio of sunitinib GI50 to test compound GI50 for human ovarian cancer cells; assay type: functional, Ovarian cancer cell
[11] = molecular target: Ephrin type-A receptor 2 (Homo sapiens) (UniProt P29317); assay: Inhibition of human EPHA2 at 0.5 uM relative to control
[12] = molecular target: Vascular endothelial growth factor receptor 2 (Homo sapiens, UniProt P35968); assay: Inhibition of VEGFR2 in human prostate cancer cells assessed as decrease in Akt activation at 10 uM relative to control
SR = assay: Cytotoxicity against human SR cells after 48 hrs by SRB assay; assay type: functional; in short: as §1
SN12C = assay: Cytotoxicity against human SN12C cells after 48 hrs by SRB assay; assay type: functional; in short: as §1
[13] = molecular target: Proto-oncogene tyrosine-protein kinase Src (Homo sapiens) (UniProt P12931); settings: at 0.5 µM
Malme-3M = assay: Cytotoxicity against human MALME-3M cells after 48 hrs by SRB assay; assay type: functional; in short: as §1
OVCAR-5 = assay: Cytotoxicity against human OVCAR5 cells after 48 hrs by SRB assay; assay type: functional; settings: OVCAR-5, 48 h; in short: as §1
MDA-MB-468 = assay: Cytotoxicity against human MDA-MB-468 cells after 48 hrs by SRB assay; assay type: functional; settings: MDA-MB-468, 48 h; in short: as §1
[14] = molecular target: Ephrin type-A receptor 8 (Homo sapiens) (UniProt P29322); assay: Inhibition of human EPHA8 at 0.5 uM relative to control
NCI-H226 = assay: Cytotoxicity against human NCI-H226 cells after 48 hrs by SRB assay; assay type: functional; settings: NCI-H226, 48 h; in short: as §1
TK-10 = assay: Cytotoxicity against human TK10 cells after 48 hrs by SRB assay; assay type: functional; settings: TK-10, 48 h
In short: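 NCI-60 panel, five doses at 1-log steps from 10−4 to 10−8 M. Cells grown in RPMI 1640 with 5% FBS and 2 mM L-glutamine, seeded at 5000–40 000 cells/well and preincubated 24 h. Tz plates were TCA-fixed at drug addition. Drug exposure 48 h at 37 °C, then TCA fixation, 0.4% SRB stain and absorbance at 515 nm. GI50 taken from percent growth relative to Tz and control.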

[15] = Potency index, ratio of sunitinib GI50 to test compound GI50 for human colon cancer cells; assay type: functional, Colon cancer cell; in short: as §2
[16] = Potency index, ratio of sunitinib GI50 to test compound GI50 for human prostate cancer cells; assay type: functional, Prostate cancer cell
[17] = read-out: LC50 (the source's name)

Sequence of Vascular endothelial growth factor receptor 2 (P35968 whole entry): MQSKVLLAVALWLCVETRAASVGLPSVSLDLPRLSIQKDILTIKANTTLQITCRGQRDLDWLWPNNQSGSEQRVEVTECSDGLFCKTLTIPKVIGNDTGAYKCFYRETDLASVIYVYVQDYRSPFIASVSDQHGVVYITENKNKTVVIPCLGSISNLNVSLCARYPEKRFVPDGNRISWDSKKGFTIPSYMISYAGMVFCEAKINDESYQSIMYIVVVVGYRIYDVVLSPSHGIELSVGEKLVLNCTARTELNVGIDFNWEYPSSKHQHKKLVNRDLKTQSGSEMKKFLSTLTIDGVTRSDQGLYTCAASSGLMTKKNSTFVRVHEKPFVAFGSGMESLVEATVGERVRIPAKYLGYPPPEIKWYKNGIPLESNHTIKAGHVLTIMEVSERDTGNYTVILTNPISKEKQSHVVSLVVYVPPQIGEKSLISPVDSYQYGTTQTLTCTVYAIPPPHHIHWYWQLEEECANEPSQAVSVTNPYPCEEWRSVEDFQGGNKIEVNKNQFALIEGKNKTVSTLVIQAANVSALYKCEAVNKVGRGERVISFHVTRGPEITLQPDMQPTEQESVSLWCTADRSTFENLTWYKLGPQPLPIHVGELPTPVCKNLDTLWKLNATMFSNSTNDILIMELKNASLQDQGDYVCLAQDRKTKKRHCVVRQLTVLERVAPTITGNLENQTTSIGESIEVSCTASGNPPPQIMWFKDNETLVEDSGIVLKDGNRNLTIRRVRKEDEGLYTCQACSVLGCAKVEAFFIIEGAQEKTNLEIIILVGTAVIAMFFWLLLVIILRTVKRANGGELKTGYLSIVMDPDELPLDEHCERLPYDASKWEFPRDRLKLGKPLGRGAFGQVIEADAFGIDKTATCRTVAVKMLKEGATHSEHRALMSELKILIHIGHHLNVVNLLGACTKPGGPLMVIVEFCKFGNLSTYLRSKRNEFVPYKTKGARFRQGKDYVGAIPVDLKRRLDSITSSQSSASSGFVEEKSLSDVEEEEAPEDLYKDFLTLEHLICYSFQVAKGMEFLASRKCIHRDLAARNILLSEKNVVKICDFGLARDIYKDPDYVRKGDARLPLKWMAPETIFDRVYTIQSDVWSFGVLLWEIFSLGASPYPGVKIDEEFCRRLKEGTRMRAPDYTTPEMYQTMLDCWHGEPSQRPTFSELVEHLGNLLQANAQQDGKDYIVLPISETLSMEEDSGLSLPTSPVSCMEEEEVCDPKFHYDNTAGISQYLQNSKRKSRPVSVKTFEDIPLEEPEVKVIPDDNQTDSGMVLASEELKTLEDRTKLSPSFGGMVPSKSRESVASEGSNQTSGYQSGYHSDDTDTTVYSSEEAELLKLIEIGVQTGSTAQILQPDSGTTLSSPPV
Sequence of Ephrin type-A receptor 3 (Homo sapiens) (P29320 whole entry): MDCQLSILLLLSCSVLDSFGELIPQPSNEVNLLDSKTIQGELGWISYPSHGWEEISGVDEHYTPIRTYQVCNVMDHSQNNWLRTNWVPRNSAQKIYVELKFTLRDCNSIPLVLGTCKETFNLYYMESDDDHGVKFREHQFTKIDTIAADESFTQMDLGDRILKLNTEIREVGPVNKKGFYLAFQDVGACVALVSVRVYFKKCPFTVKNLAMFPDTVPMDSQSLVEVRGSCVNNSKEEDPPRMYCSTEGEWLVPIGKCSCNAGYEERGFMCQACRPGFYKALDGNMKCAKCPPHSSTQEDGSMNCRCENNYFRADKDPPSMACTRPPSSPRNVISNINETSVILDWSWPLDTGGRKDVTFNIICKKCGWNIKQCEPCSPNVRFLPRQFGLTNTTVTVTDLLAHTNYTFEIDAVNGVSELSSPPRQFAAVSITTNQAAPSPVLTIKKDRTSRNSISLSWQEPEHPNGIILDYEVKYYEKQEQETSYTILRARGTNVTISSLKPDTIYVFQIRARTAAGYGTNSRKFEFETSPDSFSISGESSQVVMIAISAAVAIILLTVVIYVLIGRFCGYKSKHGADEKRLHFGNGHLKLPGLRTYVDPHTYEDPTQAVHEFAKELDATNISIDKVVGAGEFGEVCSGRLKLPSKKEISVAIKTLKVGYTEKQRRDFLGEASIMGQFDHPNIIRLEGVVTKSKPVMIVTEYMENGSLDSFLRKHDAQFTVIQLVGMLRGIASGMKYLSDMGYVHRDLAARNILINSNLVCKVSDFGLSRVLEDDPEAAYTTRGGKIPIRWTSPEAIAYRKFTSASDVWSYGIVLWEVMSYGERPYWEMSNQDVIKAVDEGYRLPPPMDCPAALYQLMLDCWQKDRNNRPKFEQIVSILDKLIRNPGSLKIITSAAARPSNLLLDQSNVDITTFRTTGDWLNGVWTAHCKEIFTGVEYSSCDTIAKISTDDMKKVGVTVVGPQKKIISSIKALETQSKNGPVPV
Sequence of Vascular endothelial growth factor receptor 1 (Homo sapiens) (P17948 whole entry): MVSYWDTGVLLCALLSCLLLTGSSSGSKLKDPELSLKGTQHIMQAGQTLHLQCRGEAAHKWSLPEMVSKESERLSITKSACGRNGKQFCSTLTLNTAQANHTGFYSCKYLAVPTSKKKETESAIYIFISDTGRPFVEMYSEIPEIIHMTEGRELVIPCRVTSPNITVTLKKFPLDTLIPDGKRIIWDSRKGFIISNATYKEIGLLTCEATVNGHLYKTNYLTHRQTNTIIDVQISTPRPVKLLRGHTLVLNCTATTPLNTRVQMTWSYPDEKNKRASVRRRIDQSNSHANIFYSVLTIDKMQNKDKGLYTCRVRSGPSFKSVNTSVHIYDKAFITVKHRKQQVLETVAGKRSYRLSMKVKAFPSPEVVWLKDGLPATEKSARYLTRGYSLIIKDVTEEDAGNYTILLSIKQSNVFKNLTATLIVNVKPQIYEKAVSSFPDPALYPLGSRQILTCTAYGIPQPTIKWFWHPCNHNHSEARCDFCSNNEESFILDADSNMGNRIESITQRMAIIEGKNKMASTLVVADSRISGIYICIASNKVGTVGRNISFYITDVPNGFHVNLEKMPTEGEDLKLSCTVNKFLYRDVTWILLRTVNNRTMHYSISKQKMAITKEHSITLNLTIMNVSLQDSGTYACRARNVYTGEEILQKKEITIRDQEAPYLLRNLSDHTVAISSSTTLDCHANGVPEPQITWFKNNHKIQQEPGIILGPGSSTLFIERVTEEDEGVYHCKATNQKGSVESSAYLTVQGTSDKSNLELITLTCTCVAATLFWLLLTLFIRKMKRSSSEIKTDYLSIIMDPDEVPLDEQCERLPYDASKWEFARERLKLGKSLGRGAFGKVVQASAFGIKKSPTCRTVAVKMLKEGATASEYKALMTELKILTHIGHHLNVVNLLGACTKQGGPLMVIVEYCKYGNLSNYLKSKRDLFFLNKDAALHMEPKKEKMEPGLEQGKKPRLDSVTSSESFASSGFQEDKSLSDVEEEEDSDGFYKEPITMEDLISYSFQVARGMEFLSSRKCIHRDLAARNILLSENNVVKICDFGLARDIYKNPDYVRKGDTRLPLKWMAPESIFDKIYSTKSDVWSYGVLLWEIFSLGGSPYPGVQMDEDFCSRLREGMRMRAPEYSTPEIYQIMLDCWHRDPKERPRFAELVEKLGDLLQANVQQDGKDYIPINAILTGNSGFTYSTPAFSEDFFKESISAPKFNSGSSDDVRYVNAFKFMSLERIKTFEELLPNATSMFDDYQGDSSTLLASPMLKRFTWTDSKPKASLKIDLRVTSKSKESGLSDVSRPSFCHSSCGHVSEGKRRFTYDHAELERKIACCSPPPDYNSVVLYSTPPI
Sequence of STE20-like serine/threonine-protein kinase (Homo sapiens) (Q9H2G2 whole entry, looked up): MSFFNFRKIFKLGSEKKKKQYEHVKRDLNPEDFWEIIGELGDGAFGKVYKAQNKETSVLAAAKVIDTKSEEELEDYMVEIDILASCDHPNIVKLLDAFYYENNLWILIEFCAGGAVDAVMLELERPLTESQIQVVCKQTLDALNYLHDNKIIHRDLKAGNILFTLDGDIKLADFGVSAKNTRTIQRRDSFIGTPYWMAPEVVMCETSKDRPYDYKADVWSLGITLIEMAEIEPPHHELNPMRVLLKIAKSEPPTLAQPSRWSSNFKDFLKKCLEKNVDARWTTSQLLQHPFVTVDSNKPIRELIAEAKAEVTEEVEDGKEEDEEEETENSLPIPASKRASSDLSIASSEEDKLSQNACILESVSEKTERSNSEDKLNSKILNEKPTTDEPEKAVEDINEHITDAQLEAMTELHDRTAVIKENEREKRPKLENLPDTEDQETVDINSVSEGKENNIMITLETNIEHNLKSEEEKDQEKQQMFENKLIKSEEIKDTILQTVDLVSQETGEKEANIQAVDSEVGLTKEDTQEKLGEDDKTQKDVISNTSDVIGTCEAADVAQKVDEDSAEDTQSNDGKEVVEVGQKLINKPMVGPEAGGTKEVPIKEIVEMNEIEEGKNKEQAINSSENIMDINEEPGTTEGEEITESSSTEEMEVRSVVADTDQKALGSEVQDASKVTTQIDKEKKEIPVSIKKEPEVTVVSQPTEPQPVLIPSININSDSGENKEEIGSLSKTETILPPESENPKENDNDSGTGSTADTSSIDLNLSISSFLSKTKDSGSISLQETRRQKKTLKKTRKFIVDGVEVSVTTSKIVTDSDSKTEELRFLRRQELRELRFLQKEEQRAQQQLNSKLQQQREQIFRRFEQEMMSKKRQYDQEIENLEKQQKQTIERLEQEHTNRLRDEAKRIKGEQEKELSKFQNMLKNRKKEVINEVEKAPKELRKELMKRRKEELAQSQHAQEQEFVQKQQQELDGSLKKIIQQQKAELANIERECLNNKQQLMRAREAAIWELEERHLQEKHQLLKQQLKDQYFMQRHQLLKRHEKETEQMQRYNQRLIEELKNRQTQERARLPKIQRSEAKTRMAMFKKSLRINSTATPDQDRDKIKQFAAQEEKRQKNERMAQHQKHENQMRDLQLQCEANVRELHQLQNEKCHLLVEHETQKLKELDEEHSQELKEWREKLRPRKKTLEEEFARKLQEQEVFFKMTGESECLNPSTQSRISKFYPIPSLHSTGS

SMILES: COc1cc2ncnc(Oc3ccc(NC(=O)Nc4ccc(CN5CCOCC5)c(C(F)(F)F)c4)c4ccccc34)c2cc1OC
- GI50 (RXF 393): 1.05 µM
- TGI (RXF 393): 7.08 µM
- CC50 (RXF 393; [17]): 29.5 µM
- inhibition (Homo sapiens [1]): Active
- RatioGI50 (Leukemia cell): 5 - 7.7
- GI50 (SF-295): 1.23 µM
- TGI (SF-295): 6.03 µM
- CC50 (SF-295; [17]): 30.9 µM
- inhibition (Homo sapiens [2]): Active
- GI50 (786-0): 0.79 µM
- TGI (786-0): 5.37 µM
- CC50 (786-0; [17]): 26.9 µM
- inhibition [3]: Active
- IC50 (HUVEC): 0.63 µM
- RatioGI50 (NCI/ADR-RES): 6.9
- inhibition [4]: > 96%
- GI50 (OVCAR-8): 0.4 µM
- TGI (OVCAR-8): 9.55 µM
- CC50 (OVCAR-8; [17]): > 100 µM
- GI50 (K562): < 0.01 µM
- TGI (K562): 1.12 µM
- CC50 (K562; [17]): 95.5 µM
- Ratio [5]: 3.2
- GI50 (M14): 0.95 µM
- TGI (M14): 4.57 µM
- CC50 (M14; [17]): 26.9 µM
- RatioGI50 [6]: 1.6
- inhibition [7]: Active
- GI50 (COLO 205): 0.38 µM
- TGI (COLO 205): 3.39 µM
- CC50 (COLO 205; [17]): > 100 µM
- RatioGI50 [8]: 1.6 - 2.9
- inhibition of growth at 10 µM (MDA-MB-435): 98.4%
- inhibition [9]: Active
- RatioGI50 [10]: 5 - 7.7
- inhibition [11]: Active
- inhibition [12]: < 20%
- GI50 (SR): 0.69 µM
- TGI (SR): 5.37 µM
- CC50 (SR; [17]): > 100 µM
- GI50 (SN12C): 0.29 µM
- TGI (SN12C): 1.86 µM
- CC50 (SN12C; [17]): 13.2 µM
- inhibition [13]: Active
- GI50 (Malme-3M): 0.3 µM
- TGI (Malme-3M): 1.55 µM
- CC50 (Malme-3M; [17]): 5.75 µM
- GI50 (OVCAR-5): 1.07 µM
- TGI (OVCAR-5): 10.5 µM
- CC50 (OVCAR-5; [17]): > 100 µM
- GI50 (MDA-MB-468): 0.23 µM
- TGI (MDA-MB-468): 2.82 µM
- CC50 (MDA-MB-468; [17]): 72.4 µM
- inhibition [14]: Active
- GI50 (NCI-H226): 0.07 µM
- TGI (NCI-H226): 13.8 µM
- CC50 (NCI-H226; [17]): > 100 µM
- GI50 (TK-10): 0.38 µM
- TGI (TK-10): 5.89 µM
- CC50 (TK-10; [17]): 35.5 µM
- RatioGI50 [15]: 1.1 - 3.7
- RatioGI50 [16]: 1.5
